pIC50: −log10 of the molar value.

Data set [1] is described as follows: Cytotoxicity against mouse RAW264.7 cells assessed as viable cells after 24 hrs by MTS assay in presence of LPS. The conditions noted are these: read-out: Activity. Also on record: concentration or dose not given beside the values. Format: cell-based. In outline: (§1)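 RAW 264.7 cells treated 24 h with compound (0.31–20.0 µg/mL, DMSO 0.2% v/v final), without LPS or with 1 µg/mL LPS. MTS solution (16.7% in RPMI 1640) added for 10 min; absorbance read at 490 nm.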

Data set [2] is described as follows: Antiplatelet aggregatory activity in […] assessed as inhibition of collagen-induced platelet aggregation by aggregometry. Format: functional. The conditions noted are these: Homo sapiens, Plasma.
Data set [3] concerns RAW264.7. Description: Antiinflammatory activity in mouse RAW264.7 cells assessed as inhibition of LPS-induced NO production by Griess reagent method. Type of data set: functional, cell-based. In outline: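 RAW 264.7 cells (1 × 10^5/well) in DMEM with 10% FBS, 5% CO2, 37 °C, pre-incubated overnight. Then 24 h with vehicle or compound (0.31–20.0 µg/mL; DMSO final 0.2% v/v) plus 1 µg/mL E. coli 0127:B8 LPS. Nitrite in supernatant mixed 1:1 with Griess reagent, 5 min, OD 540 nm. IC50 derived; triplicate, mean ± SE.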

A short description of data set [4]: Antioxidant activity assessed as superoxide radical scavenging activity by chemiluminescence assay. Format: functional. The gist of the method: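 O2•− generated by methylglyoxal plus arginine in PBS pH 7.4, with lucigenin as the CL probe. Ultra-weak photons counted by chemiluminescence analyzer. Trolox positive control; triplicate.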
The nature of data set [5]: Antioxidant activity assessed as hydroxyl radical scavenging activity by chemiluminescence assay. Type of data set: functional. The gist of the method:
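•OH generated from EDTA, FeSO4 and 3% H2O2 with indoxyl-b-glucuronide as the CL probe. Ultra-weak photon emission read on a high-sensitivity chemiluminescence analyzer. IC50 is the concentration inhibiting 50% of generated •OH. Trolox as positive control; triplicate.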

A short description of data set [6]: Cytotoxicity against mouse RAW264.7 cells assessed as viable cells after 24 hrs by MTS assay. Type of data set: cell-based. Also on record: concentration or dose not given beside the values. The conditions noted are these: read-out: Activity. The gist of the method:
as §1

Data set [7] deals with RAW264.7. Description: Ratio of IC50 for quercetin to IC50 for drug against LPS-induced NO release in mouse RAW264.7 cells by Griess reagent method. Type of data set: functional.

`COc1cc(/C=C/COC(=O)c2ccc(O)cc2)ccc1O[C@@H](COC(=O)c1ccc(O)cc1)[C@@H](O)c1cc(OC)c(O)c(OC)c1` (relative stereo): the viability at 24 h in data set [1] and in data set [6] was above 85% each time. In addition, the negative-log IC50 (pIC50) was below 4.00 in data set [2], 4.00 in the data set with RAW264.7 [3], below 3.70 in data set [4] and 4.72 in data set [5].
As for `CCO[C@@H](c1ccc(O)c(OC)c1)[C@H](CO)Oc1c(OC)cc([C@@H]2CC(=O)c3c(O)cc(O)cc3O2)cc1OC` [QUIQUELIGNAN A], the pIC50 in data set [2] is below 4.00; in data set [4], below 3.70; in data set [5], 4.56.
On to `CC(=O)Oc1ccccc1C(=O)O` [ASPIRIN], for which the pIC50 in data set [2] was 4.12.
For the molecule `COc1cc(C(=O)C(COC(=O)c2ccc(O)cc2)Oc2c(OC)cc(/C=C/COC(=O)c3ccc(O)cc3)cc2OC)cc(OC)c1O` (stereo unspecified), the viability at 24 h in data set [1] and in data set [6] was above 85% throughout. Further, the pIC50 is 4.17 in data set [2], 4.70 in the data set on RAW264.7 [3], below 3.70 in data set [4] and 4.56 in data set [5]. Besides, in the data set on RAW264.7 [7], the “Ratio IC50” value is 2.7.
Take `CCO[C@@H](c1ccc(O)c(OC)c1)[C@@H](COC(=O)c1ccc(O)cc1)Oc1c(OC)cc([C@@H]2CC(=O)c3c(O)cc(O)cc3O2)cc1OC` [QUIQUELIGNAN B]: the viability at 24 h in data set [1] and in data set [6] was above 85% each time. Moreover, the pIC50 in data set [2] was 4.36; in the data set on RAW264.7 [3] it was 4.44; in data set [4], below 3.70; in data set [5] it was 4.70.
Regarding `COc1cc([C@H](O)[C@H](COC(=O)c2ccc(O)cc2)Oc2c(OC)cc(/C=C/COC(=O)c3ccc(O)cc3)cc2OC)ccc1O` (relative stereo), the viability at 24 h in data set [1] and in data set [6] was above 85% in each case. Also, the pIC50 was 4.26 in data set [2], 4.28 in the data set with RAW264.7 [3], below 3.70 in data set [4] and 4.69 in data set [5].
Consider `Cc1c(C)c2c(c(C)c1O)CCC(C)(C(=O)O)O2` (stereo unspecified) [TROLOX], for which the negative-log IC50 (pIC50) in data set [4] is 4.48; in data set [5] it was 5.36.
Turning to `COc1cc([C@@H](O)[C@H](COC(=O)c2ccc(O)cc2)Oc2c(OC)cc(/C=C/COC(=O)c3ccc(O)cc3)cc2OC)cc(OC)c1O` (relative stereo), the viability at 24 h in data set [1] and in data set [6] was above 85% throughout. In addition, the negative logarithm of the IC50 (pIC50) in data set [2] is 4.57; with RAW264.7 [3], 4.93; in data set [4], below 3.70; in data set [5] it was 4.91.
For `COc1cc(C(=O)C(COC(=O)c2ccc(O)cc2)Oc2c(OC)cc([C@@H](O)[C@H](O)COC(=O)c3ccc(O)cc3)cc2OC)cc(OC)c1O` (relative stereo), the results for the pIC50 in data set [4] and in data set [5] were 4.27 and 5.21, respectively.
Consider `CCO[C@H](c1ccc(O)c(OC)c1)[C@@H](CO)Oc1c(OC)cc(-c2cc(=O)c3c(O)cc(O)cc3o2)cc1OC` [QUIQUELIGNAN C], for which the viability at 24 h in data set [1] and in data set [6] was above 85% throughout. Moreover, the pIC50 in data set [2] is 4.31; with RAW264.7 [3], 4.20; in data set [4], below 3.70; in data set [5] it was 4.82.
Regarding `O=c1c(O)c(-c2ccc(O)c(O)c2)oc2cc(O)cc(O)c12` [QUERCETIN], in the data set with RAW264.7 [3], the negative-log IC50 (pIC50) was 4.27.

The record behind these values is ChEMBL document CHEMBL1159119, “Quiquelignan A-H, eight new lignoids from the rattan palm Calamus quiquesetinervius and their antiradical, anti-inflammatory and antiplatelet aggregation activities” (Bioorg Med Chem, 2010).
